Holding throughout (type): functional
One experiment relates to NCI-H226. Put plainly: Growth inhibition of human NCI-H226 cells at 10 uM after 48 hrs by SRB assay. The note with it: NCI-H226, 48 h, read-out: GI. The essentials: (§1)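 Cells grown in RPMI 1640 with 5% FBS and 2 mM L-glutamine, plated at 5000–40,000 cells/well by doubling time and preincubated 24 h (37 °C, 5% CO2); a time-zero plate is TCA-fixed. Single dose added, then 48 h incubation. Fixed with cold TCA, stained with 0.4% SRB, dye solubilized in 10 mM Tris base, absorbance at 515 nm; percent growth vs time-zero and untreated control.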

The test system of the next experiment is TK-10. As to the kind of experiment: Growth inhibition of human TK10 cells at 10 uM after 48 hrs by SRB assay. The note with it: TK-10, 48 h, read-out: GI. The essentials: (§2)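 NCI 60-cell-line screen with a single 10 µM dose. Cells are grown in RPMI 1640 with 5% FBS and 2 mM L-glutamine, plated at 5000–40,000 cells/well according to doubling time, and preincubated 24 h at 37 °C, 5% CO2; time-zero plates are TCA-fixed at that point. Drug exposure is 48 h. Adherent cells are fixed with cold TCA, stained with 0.4% SRB in 1% acetic acid and read at 515 nm. Percent growth is calculated relative to time-zero and untreated controls and reported as GI%.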

The test system of a further experiment is RPMI-8226. As to the kind of experiment: Growth inhibition of human RPMI8226 cells at 10 uM after 48 hrs by SRB assay. The settings on record: RPMI-8226, 48 h, read-out: GI. The essentials: as §1
A further experiment has as its system T47D. Put plainly: Growth inhibition of human T47D cells at 10 uM after 48 hrs by SRB assay. The note with it: read-out: GI. In short, it runs like this:
as §2

The test system of a further experiment is HT-29. Put plainly: Growth inhibition of human HT-29 cells at 10 uM after 48 hrs by SRB assay. The note with it: HT-29, 48 h, read-out: GI. In short, it runs like this:
as §1
In general terms: In SRB staining, fixed cells bind dye roughly in proportion to their protein.

The subject of the next experiment is KM12. Put plainly: Growth inhibition of human KM12 cells at 10 uM after 48 hrs by SRB assay. The note with it: KM12, 48 h, read-out: GI. In short, it runs like this: as §1
A further experiment has as its system MOLT-4. As to the kind of experiment: Growth inhibition of human MOLT4 cells at 10 uM after 48 hrs by SRB assay. The note with it: MOLT-4, 48 h, read-out: GI. The essentials:
as §1

In another experiment the test system is SK-OV-3. Put plainly: Growth inhibition of human SKOV3 cells at 10 uM after 48 hrs by SRB assay. The note with it: SK-OV-3, 48 h, read-out: GI. The essentials:
as §2

The subject of the next experiment is OVCAR-3. As to the kind of experiment: Growth inhibition of human OVCAR3 cells at 10 uM after 48 hrs by SRB assay. The note with it: OVCAR-3, 48 h, read-out: GI. The essentials: as §1
Another experiment deals with COLO 205. Put plainly: Growth inhibition of human COLO205 cells at 10 uM after 48 hrs by SRB assay. The note with it: COLO 205, 48 h, read-out: GI. In short, it runs like this: as §1
For a further experiment, the system named is SNB-75. Put plainly: Growth inhibition of human SNB75 cells at 10 uM after 48 hrs by SRB assay. The note with it: SNB-75, 48 h, read-out: GI. The essentials:
as §2

A further experiment relates to K562. As to the kind of experiment: Growth inhibition of human K562 cells at 10 uM after 48 hrs by SRB assay. The settings on record: K562, 48 h, read-out: GI. The essentials: as §1
The test system of the next experiment is A549. As to the kind of experiment: Growth inhibition of human A549 cells at 10 uM after 48 hrs by SRB assay. The settings on record: A549, 48 h, read-out: GI. In short, it runs like this: as §1
The next experiment concerns SW-620. As to the kind of experiment: Growth inhibition of human SW620 cells at 10 uM after 48 hrs by SRB assay. The note with it: SW-620, 48 h, read-out: GI. The essentials:
as §2

Another experiment has as its system OVCAR-8. Put plainly: Growth inhibition of human OVCAR8 cells at 10 uM after 48 hrs by SRB assay. The settings on record: OVCAR-8, 48 h, read-out: GI. In short, it runs like this:
as §1

The subject of a further experiment is HL-60(TB). Put plainly: Growth inhibition of human HL-60(TB) cells at 10 uM after 48 hrs by SRB assay. The settings on record: HL-60, 48 h, read-out: GI. In short, it runs like this: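 Single-concentration pass across the 60-line panel in RPMI 1640 with 5% FBS. Cells preincubated 24 h, then exposed 48 h at 37 °C, 5% CO2. Read by SRB staining with absorbance at 515 nm. Percent growth is taken relative to time-zero and untreated controls and reported as percent growth inhibition (GI %).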

A further experiment relates to HCT-116. As to the kind of experiment: Growth inhibition of human HCT116 cells at 10 uM after 48 hrs by SRB assay. The settings on record: HCT-116, 48 h, read-out: GI. In short, it runs like this: as §1
The test system of the next experiment is CCRF-CEM. As to the kind of experiment: Growth inhibition of human CCRF-CEM cells at 10 uM after 48 hrs by SRB assay. The note with it: read-out: GI. In short, it runs like this:
as §1

Experiment [1] in a line: Growth inhibition of human HCC2998 cells at 10 uM after 48 hrs by SRB assay. The note with it: HCC 2998, 48 h, read-out: GI. In short, it runs like this: as §1
The subject of the next experiment is MDA-MB-435. Put plainly: Growth inhibition of human MDA-MB-435 cells at 10 uM after 48 hrs by SRB assay. The settings on record: MDA-MB-435, 48 h, read-out: GI. In short, it runs like this: as §1
The next experiment has as its system MDA-MB-231. Put plainly: Growth inhibition of human MDA-MB-231 cells at 10 uM after 48 hrs by SRB assay. The settings on record: MDA-MB-231, 48 h, read-out: GI. In short, it runs like this:
as §1

In the next experiment the test system is UACC-257. As to the kind of experiment: Growth inhibition of human UACC257 cells at 10 uM after 48 hrs by SRB assay. The settings on record: UACC-257, 48 h, read-out: GI. In short, it runs like this:
as §2

Molecules are shown by their SMILES.

Turning to `O=c1c2cccc3c(Nc4ccc(Br)cn4)ccc(c32)c2nc3ccccc3n12`, the inhibition of growth at 10 µM is below 20% in the experiment on NCI-H226; 21.9% with TK-10; 43.8% with RPMI-8226; 81.6% in the experiment with T47D; below 20% in the experiment on HT-29; 22.8% in the experiment with KM12. For the same compound, the inhibition of growth at 10 µM is below 20% with MOLT-4; below 20% in the experiment on SK-OV-3; below 20% with OVCAR-3; below 20% with COLO 205; 56% in the experiment on SNB-75; below 20% in the experiment with K562. In addition, the inhibition of growth at 10 µM in the experiment on A549, in the experiment with SW-620, in the experiment on OVCAR-8, with HL-60(TB), in the experiment with HCT-116 and with CCRF-CEM was below 20% each time. Also, the inhibition of growth at 10 µM in experiment [1] was 25.2%; with MDA-MB-435, below 20%; with MDA-MB-231, 33.8%; in the experiment on UACC-257 it was below 20%.
As to `O=c1c2cccc3c(NCCO)ccc(c32)c2nc3ccccc3n12`, the inhibition of growth at 10 µM in the experiment with NCI-H226 was below 20%; in the experiment with TK-10 it was below 20%; in the experiment on RPMI-8226, 28.6%; in the experiment with T47D, 31.7%; with HT-29, below 20%; with KM12 it was below 20%. The inhibition of growth at 10 µM in the experiment with MOLT-4, in the experiment on SK-OV-3, in the experiment on OVCAR-3, in the experiment on COLO 205, in the experiment with SNB-75 and in the experiment on K562 was below 20% in each case. For the same compound, the inhibition of growth at 10 µM in the experiment with A549, in the experiment with SW-620, with OVCAR-8, in the experiment on HL-60(TB), in the experiment with HCT-116 and with CCRF-CEM was below 20% throughout. Besides, the inhibition of growth at 10 µM (in experiment [1]; with MDA-MB-435; with MDA-MB-231; with UACC-257) was below 20% in each case.
For the compound `O=c1c2cccc3c(Nc4ccccn4)ccc(c32)c2nc3ccccc3n12`, the inhibition of growth at 10 µM came to 30.4% with NCI-H226; 34.2% with TK-10; 51% in the experiment with RPMI-8226; 53.4% with T47D; 35.4% in the experiment with HT-29; 25.2% in the experiment with KM12. In addition, the inhibition of growth at 10 µM was 38.2% in the experiment on MOLT-4; below 20% in the experiment with SK-OV-3; 30% with OVCAR-3; 29% with COLO 205; 21.4% in the experiment with SNB-75; 53.5% in the experiment with K562. Further, the inhibition of growth at 10 µM was 29.1% with A549; 22.9% in the experiment with SW-620; 24.6% in the experiment on OVCAR-8; 37.7% in the experiment with HL-60(TB); 35% in the experiment with HCT-116; 48.2% in the experiment with CCRF-CEM. The inhibition of growth at 10 µM is 31.5% in experiment [1], below 20% with MDA-MB-435 and 29.4% in the experiment with MDA-MB-231.
As to `O=c1c2cccc3c(NC4CCCCC4)ccc(c32)c2nc3ccccc3n12`, the inhibition of growth at 10 µM in the experiment with NCI-H226 is 28%; in the experiment with TK-10, 22.6%; in the experiment on RPMI-8226, 24.4%; in the experiment with T47D, 67.5%; in the experiment with HT-29 it was 23.1%; with KM12 it was below 20%. In addition, the inhibition of growth at 10 µM in the experiment on MOLT-4 was 50.2%; in the experiment on SK-OV-3, below 20%; in the experiment with OVCAR-3 it was below 20%; in the experiment with COLO 205, 24.4%; in the experiment with SNB-75, below 20%; in the experiment on K562, 33.1%. Also, the inhibition of growth at 10 µM with A549 was 33.5%; with SW-620, below 20%; in the experiment with OVCAR-8 it was below 20%; in the experiment with HL-60(TB), 37.4%; in the experiment with HCT-116, below 20%; in the experiment with CCRF-CEM it was 34.6%. For the same compound, the inhibition of growth at 10 µM in experiment [1] is 48.3%; with MDA-MB-435, below 20%; with MDA-MB-231, below 20%.
Consider `O=c1c2cccc3c(Nc4c(F)cccc4F)ccc(c32)c2nc3ccccc3n12`, for which the inhibition of growth at 10 µM with NCI-H226 was 24.9%; in the experiment with RPMI-8226, 24.6%; with T47D, 47.3%; in the experiment with HT-29, below 20%; in the experiment on KM12 it was 21.1%; in the experiment with MOLT-4, 25.9%. In addition, the inhibition of growth at 10 µM in the experiment on SK-OV-3 was below 20%; in the experiment on OVCAR-3, below 20%; in the experiment on COLO 205, below 20%; with SNB-75 it was 20.1%; in the experiment with K562, below 20%; in the experiment on A549 it was below 20%. Also, the inhibition of growth at 10 µM with SW-620 was below 20%; in the experiment on OVCAR-8, below 20%; with HL-60(TB), below 20%; with HCT-116 it was below 20%; in the experiment on CCRF-CEM it was 27.5%; in experiment [1], 27.3%. Also, the inhibition of growth at 10 µM with MDA-MB-435 and in the experiment with MDA-MB-231 was below 20% in each case.
As for `CCCCNc1ccc2c3c1cccc3c(=O)n1c3ccccc3nc21`, the inhibition of growth at 10 µM is 26.3% with NCI-H226; 29.8% in the experiment with TK-10; below 20% with RPMI-8226; 64.3% with T47D; below 20% in the experiment with HT-29; 22.3% with KM12. In addition, the inhibition of growth at 10 µM was 30.6% in the experiment on MOLT-4; below 20% with SK-OV-3; below 20% in the experiment with OVCAR-3; below 20% in the experiment with COLO 205; 26.6% in the experiment on SNB-75; 21.2% in the experiment on K562. Also, the inhibition of growth at 10 µM is 23.4% in the experiment on A549; below 20% in the experiment on SW-620; below 20% in the experiment on OVCAR-8; 36.6% in the experiment on HL-60(TB); below 20% with HCT-116; 25% in the experiment on CCRF-CEM. In addition, the inhibition of growth at 10 µM in [1] is 26%; in the experiment with MDA-MB-435, below 20%; in the experiment with MDA-MB-231, 20.2%.

The record behind these values is ChEMBL document CHEMBL2424551, “Synthesis, in vitro evaluation and molecular modelling of naphthalimide analogue as anticancer agents” (2013).
